The term IC50 denotes the concentration needed to halve the response being measured. By inhibition is commonly meant how much of the control response was suppressed. High values mean strong suppression, low ones little suppression.

One assay has as its system A549. As to the kind of experiment: Cytotoxicity against human A549 cells assessed as inhibition of cell growth measured for 24 hrs by MTT assay. The format is functional, cell-based. The settings on record: A549, 24 h. The method, boiled down: (§1)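 Cells were kept at 37 °C with 5% CO2 in suitable medium with 10% FBS and 1% antibiotic-antimycotic, and passaged at 80-90% confluency using 0.25% trypsin/1 mM EDTA. They were seeded at 1×10^3–4×10^3 cells/well and attached overnight. Compounds came from 10 mM DMSO stocks diluted in medium and were applied for 24 h. MTT (0.5 mg/mL) was added for 4 h at 37 °C, formazan was dissolved in DMSO, and absorbance was read at 570 nm.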

Another assay concerns BT-474. As to the kind of experiment: Cytotoxicity against human BT-474 cells assessed as inhibition of cell growth measured for 24 hrs by MTT assay. The format is functional, cell-based. The settings on record: BT-474, 24 h. The method, boiled down:
as §1
For orientation: Formazan colour is commonly taken as a measure of viable cells.

The test system of assay [1] is HCT-116. As to the kind of experiment: Cytotoxicity against human HCT-116 cells assessed as inhibition of cell growth measured for 24 hrs by MTT assay. The format is functional, cell-based. The settings on record: HCT-116, 24 h. The method, boiled down:
as §1

The next assay concerns B16-F10. Nature of the assay: Cytotoxicity against mouse B16-F10 cells assessed as inhibition of cell growth measured for 24 hrs by MTT assay. Type of assay: functional, cell-based. The settings on record: B16-F10, 24 h. The method, boiled down:
as §1

The target of a further assay is Tubulin (Homo sapiens) (UniProt P68371+Q9H4B7+P0DPH7+P68366+Q13509+Q71U36+P04350+Q3ZCM7+P07437+P68363+Q9BQE3+Q6PEY2+Q13885+Q9BVA1+Q9BUF5). Nature of the assay: Inhibition of tubulin polymerization in human HCT-116 cells at 3 uM measured after 1 hr relative to control. The format is cell-based.
Assay [2] relates to HCT-116. As to the kind of experiment: Induction of apoptosis in human HCT-116 cells assessed as horseshoe shaped nuclei measured for 24 hrs by DAPI staining based microscopic analysis. The format is functional, cell-based. The note with it: dose 1.62-6.5 µM. The method, boiled down:
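Then PBS wash, 4% paraformaldehyde fixation 30 min, 0.1% Triton X permeabilisation 15 min, 1 µM DAPI 15 min, PBS wash. Imaged by fluorescence microscopy (ex 350/em 460 nm), 20X.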

In assay [3] the test system is HCT-116. Nature of the assay: Induction of cell cycle arrest in human HCT-116 cells assessed as accumulation of cells at S phase at 0.55 uM measured after 24 hrs by PI staining based flow cytometry analysis relative to control (reference value: 5.55%). For orientation: Flow cytometry measures light scatter and fluorescence of single cells or particles in a stream.
For assay [4], the system named is HCT-116. Nature of the assay: Induction of cell cycle arrest in human HCT-116 cells assessed as accumulation of cells at G2/M phase at 0.55 uM measured after 24 hrs by PI staining based flow cytometry analysis relative to control (reference value: 15.61%).
The subject of assay [5] is HCT-116. As to the kind of experiment: Induction of apoptosis in human HCT-116 cells assessed as viable cells at 0.55 uM measured after 24 hrs by Annexin V-FITC/propidium iodide staining based flow cytometry (reference value: 99.71%). Type of assay: functional. The note with it: read-out: Activity.
Assay [6] deals with HCT-116. As to the kind of experiment: Induction of morphological change in human HCT-116 cells assessed as cell detachment incubated for 24 hrs by phase contrast microscopic analysis. Type of assay: functional, cell-based. The method, boiled down: (§2)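 HCT-116 plated at 1 × 10^6 cells/mL in RPMI + 10% FBS and allowed to adhere 24 h at 37 °C, 5% CO2. […] After 24 h, morphology imaged by phase-contrast microscopy at 20X.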

Assay [7] deals with HCT-116. Nature of the assay: Induction of cell cycle arrest in human HCT-116 cells assessed as accumulation of cells at G0/G1 phase at 0.55 uM […] by PI staining based flow cytometry analysis relative to control (reference value: 70.34%). The format is functional.
Assay [8] concerns HCT-116. Nature of the assay: Induction of apoptosis in human HCT-116 cells assessed as necrotic cells at 0.55 uM measured after 24 hrs by Annexin V-FITC/propidium iodide staining based flow cytometry (reference value: 0.00%). The format is functional.
Assay [9] deals with HCT-116. Nature of the assay: Induction of apoptosis in human HCT-116 cells assessed as late apoptotic cells at 0.55 uM measured after 24 hrs by Annexin V-FITC/propidium iodide staining based flow cytometry (reference value: 0.00%). Type of assay: functional.
Assay [10] relates to HCT-116. Nature of the assay: Induction of apoptosis in human HCT-116 cells assessed as early apoptotic cells at 0.55 uM measured after 24 hrs by Annexin V-FITC/propidium iodide staining based flow cytometry (reference value: 0.28%). Type of assay: functional.
Assay [11] concerns HCT-116. As to the kind of experiment: Induction of morphological change in human HCT-116 cells assessed as cell rounding incubated for 24 hrs by phase contrast microscopic analysis. The format is functional, cell-based. The settings on record: dose 1.62-6.5 µM. The method, boiled down: as §2
The subject of assay [12] is HCT-116. As to the kind of experiment: Induction of morphological change in human HCT-116 cells assessed as change in cell shape incubated for 24 hrs by phase contrast microscopic analysis. Type of assay: functional, cell-based. The settings on record: dose 1.62-6.5 µM. The method, boiled down: as §2

On to `COc1ccc(C(=O)Cn2cc(COC(=O)/C(=C/c3ccc(OC)c(OC)c3)c3ccc4c(c3)OCO4)nn2)cc1`, for which the IC50 in the assay with A549 is 31.3 µM; with BT-474, more than 50 µM; with HCT-116 [1], more than 50 µM; in the assay on B16-F10, 37.7 µM.

For `COc1ccc(/C=C(/C(=O)OCc2cn(CC(=O)c3ccccc3)nn2)c2ccc3c(c2)OCO3)cc1OC`, the IC50 is 30.8 µM in the assay on A549, more than 50 µM in the assay with BT-474, more than 50 µM with HCT-116 [1] and 30.9 µM with B16-F10.

`COc1ccc(/C=C(/C(=O)OCc2cn(CC(=O)c3ccc(C)cc3)nn2)c2ccc(OC)c(OC)c2)cc1OC`: the IC50 in the assay on A549 was 41.7 µM; in the assay on BT-474, 40.7 µM; in the assay with HCT-116 [1] it was 33.4 µM; in the assay with B16-F10 it was more than 50 µM.

Molecule `CC(=O)O[C@H]1C(=O)[C@@]2(C)[C@H]([C@H](OC(=O)c3ccccc3)[C@]3(O)C[C@H](OC(=O)[C@H](O)[C@@H](NC(=O)c4ccccc4)c4ccccc4)C(C)=C1C3(C)C)[C@]1(OC(C)=O)CO[C@@H]1C[C@@H]2O` came in with an inhibition at Tubulin (Homo sapiens) of 49.5%.

For `COc1ccc(/C=C(/C(=O)OCc2cn(Cc3ccccc3F)nn2)c2ccc(OC)c(OC)c2)cc1OC`, the IC50 amounted to 29.2 µM with A549, 26.2 µM in the assay with BT-474, 22.1 µM with HCT-116 [1] and 17.4 µM with B16-F10.

Turning to `COc1ccc(/C=C(/C(=O)OCc2cn(Cc3cc(C)ccc3C)nn2)c2ccc(OC)c(OC)c2)cc1OC`, the concentration for half-maximal inhibition (IC50) in the assay on A549 was more than 50 µM; with BT-474, 20.1 µM; in the assay with HCT-116 [1], 49.9 µM; with B16-F10, 40.8 µM.

Take `COc1ccc(/C=C(/C(=O)OCc2cn(Cc3cccc(Cl)c3)nn2)c2ccc(OC)c(OC)c2)cc1OC`: the IC50 was more than 50 µM in the assay with A549, more than 50 µM with BT-474, 21.2 µM in the assay on HCT-116 [1] and 22.8 µM with B16-F10.

For `COc1ccc(/C=C(/C(=O)OCc2cn(Cc3ccc(Br)cc3)nn2)c2ccc(OC)c(OC)c2)cc1OC`, the IC50 in the assay with A549 is 15.2 µM; in the assay on BT-474, 20.7 µM; in the assay with HCT-116 [1], 25.3 µM; in the assay with B16-F10, 1.53 µM.

Take `COc1ccc(/C=C(/C(=O)OCc2cn(CC(=O)c3ccc(Cl)cc3)nn2)c2ccc(OC)c(OC)c2)cc1OC`: the IC50 was 38.6 µM in the assay with A549, more than 50 µM in the assay with BT-474, 31.9 µM in the assay on HCT-116 [1] and more than 50 µM in the assay with B16-F10.

Take `COc1ccc(/C=C(/C(=O)OCc2cn(CC(=O)c3ccc(Cl)cc3)nn2)c2ccc3c(c2)OCO3)cc1OC`: the IC50 is 37.3 µM in the assay on A549, more than 50 µM with BT-474, more than 50 µM with HCT-116 [1] and 28.9 µM with B16-F10.

Turning to `COc1ccc(/C=C(/C(=O)OCc2cn(Cc3ccccc3[N+](=O)[O-])nn2)c2ccc(OC)c(OC)c2)cc1OC`, the IC50 turned out to be 41 µM in the assay with A549, 40.8 µM in the assay on BT-474, 38.1 µM in the assay on HCT-116 [1] and 39.5 µM with B16-F10.

Take `COc1ccc(/C=C(/C(=O)OCc2cn(CC(=O)c3ccc(Cl)c(Cl)c3)nn2)c2ccc(OC)c(OC)c2)cc1OC`: the IC50 in the assay with A549 was found to be 37 µM; with BT-474 it was 47.5 µM; in the assay with HCT-116 [1], 26.5 µM; in the assay with B16-F10, 29.6 µM.

With `COc1ccc(/C=C(/C(=O)OCc2cn(CC(=O)c3ccccc3)nn2)c2ccc(OC)c(OC)c2)cc1OC`, the IC50 came out at 38.2 µM with A549, 16.2 µM in the assay with BT-474, 23.5 µM in the assay with HCT-116 [1] and 40.2 µM with B16-F10.

Take `COc1ccc(/C=C(/C(=O)OCc2cn(Cc3ccc([N+](=O)[O-])cc3)nn2)c2ccc(OC)c(OC)c2)cc1OC`: the IC50 came out at 36.8 µM in the assay on A549, 28.4 µM in the assay on BT-474, 35 µM in the assay with HCT-116 [1] and 17.5 µM in the assay with B16-F10.

In the case of `COc1ccc(/C=C(/C(=O)OCc2cn(Cc3ccc(F)cc3)nn2)c2ccc(OC)c(OC)c2)cc1OC`, the IC50 in the assay with A549 was 28.9 µM; in the assay with BT-474, 17.1 µM; in the assay with HCT-116 [1], 21.6 µM; in the assay on B16-F10, 2.37 µM.

Consider `COc1ccc(C(=O)Cn2cc(COC(=O)/C(=C/c3ccc(OC)c(OC)c3)c3ccc(OC)c(OC)c3)nn2)cc1`, for which the IC50 was determined as 41.9 µM in the assay with A549, 47.5 µM in the assay on BT-474, 18 µM with HCT-116 [1] and 14.1 µM with B16-F10.

As for `COc1ccc(/C=C(/C(=O)OCc2cn(CC(=O)c3ccc(Br)cc3)nn2)c2ccc(OC)c(OC)c2)cc1OC`, the IC50 in the assay on A549 was 42.9 µM; in the assay with BT-474, more than 50 µM; in the assay with HCT-116 [1], 35.8 µM; in the assay on B16-F10, more than 50 µM.

As for `COc1ccc(/C=C(/C(=O)OCc2cn(Cc3ccc(C)cc3)nn2)c2ccc(OC)c(OC)c2)cc1OC`, the IC50 was determined as 12.4 µM in the assay on A549, 12.4 µM with BT-474, 21.1 µM with HCT-116 [1] and 1.73 µM with B16-F10.

In the case of `COc1ccc(/C=C(/C(=O)OCc2cn(CC(=O)c3ccc(Cl)c(Cl)c3)nn2)c2ccc3c(c2)OCO3)cc1OC`, the IC50 in the assay on A549 was 25.5 µM; in the assay with BT-474, more than 50 µM; in the assay on HCT-116 [1], more than 50 µM; in the assay with B16-F10 it was 41.6 µM.

As for `COc1ccc(/C=C(/C(=O)OCc2cn(Cc3ccccc3)nn2)c2ccc(OC)c(OC)c2)cc1OC`, the IC50 in the assay on A549 was 32.7 µM; with BT-474, 14.9 µM; in the assay with HCT-116 [1] it was 20.2 µM; in the assay on B16-F10, 16.1 µM.

On to `COc1cc2c(c(OC)c1OC)-c1ccc(OC)c(=O)cc1[C@@H](NC(C)=O)CC2` [COLCHICINE], for which the Activity result with HCT-116 [2] was “Dose-Dependent Effect”; with HCT-116 [3], 6.61%; in the assay with HCT-116 [4] it was 40.57%; with HCT-116 [6], “Dose-Dependent Effect”; in the assay with HCT-116 [7] it was 54.45%; in the assay with HCT-116 [8], 6.78%. Besides, the Activity is 61.81% with HCT-116 [9], 10.32% with HCT-116 [10], “Dose-Dependent Effect” with HCT-116 [11] and “Dose-Dependent Effect” in the assay with HCT-116 [12]. In addition, the viability at 0.55 µM in the assay on HCT-116 [5] came to 31.1%. For the same molecule, the half-inhibitory concentration (IC50) came out at 0.89 µM in the assay with A549, 12.5 µM in the assay on BT-474 and 0.55 µM in the assay with HCT-116 [1].

The record behind these values is ChEMBL document CHEMBL5252639, “Exploration of cytotoxic potential and tubulin polymerization inhibition activity of cis-stilbene-1,2,3-triazole congeners” (RSC Med Chem, 2023).
